From PubChem
M1 ag – M1 muscarinic receptor agonists, primary screen, CHO-M1 cells, Fluo-4 calcium, agonist mode; Muscarinic acetylcholine receptor M1; Fluo-4 calcium fluorescence; stronger effect = higher value; B-score at 10 µM; hit rate 3% among 64,000;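 active means fluorescence rise, raw or as B-score row- and column-corrected plate score, outside the 99.7% band of its plate's samples, either direction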
D1 mod – D1 CRE-luciferase signal change, two-sided – cell-based, HEK293 D1, dopamine EC30, D1 allosteric modulator project, primary screen. dopamine EC30 potentiation; actives deviate in either direction. B-score at 10 µM. hit rate 5.9% among 58,000. D(1A) dopamine receptor (Homo sapiens), P21728;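 active means luminescence count or its row- and column-corrected plate score outside the 99.7% band of the plate's sample wells, on either side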
M1 antag – antagonists of rat M1 muscarinic receptor; AID 628, 2007; CHO-M1 cells, Fluo-4 calcium, ACh EC80 antagonist mode; stronger effect = lower value; hit rate 3.4% among 64,000; Muscarinic acetylcholine receptor M1 (Rattus norvegicus), P08482; B-score at 10 µM;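 active means calcium fluorescence response, raw or row-and-column corrected B-score, differing from the plate sample mean either way at a set confidence level, mostly lower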
S1P1 ag pot – S1P1 agonists and agonism potentiators, primary screen, cell-based, primary and confirmation screens, CRE-bla reporter; Sphingosine 1-phosphate receptor 1 (Homo sapiens), P21453; S1P1 CRE-bla cells, forskolin, beta-lactamase FRET, potentiator mode; S1P1 agonist co-added at EC20, 2 nM; 100% = saturating reference agonist, 0% = basal; hit rate 0.57% among 56,000; activation, % at 9.5 µM;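 active means activation above a cutoff set at the mean activation of all tested compounds plus 3 SD, cut at about 54% in these data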;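 further: forskolin at 4 µM as EC80 and the EC20 agonist is SEW2871; 100% = SEW2871 at its EC100 plus forskolin at EC80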
Target sequence (P21453 whole entry, looked up): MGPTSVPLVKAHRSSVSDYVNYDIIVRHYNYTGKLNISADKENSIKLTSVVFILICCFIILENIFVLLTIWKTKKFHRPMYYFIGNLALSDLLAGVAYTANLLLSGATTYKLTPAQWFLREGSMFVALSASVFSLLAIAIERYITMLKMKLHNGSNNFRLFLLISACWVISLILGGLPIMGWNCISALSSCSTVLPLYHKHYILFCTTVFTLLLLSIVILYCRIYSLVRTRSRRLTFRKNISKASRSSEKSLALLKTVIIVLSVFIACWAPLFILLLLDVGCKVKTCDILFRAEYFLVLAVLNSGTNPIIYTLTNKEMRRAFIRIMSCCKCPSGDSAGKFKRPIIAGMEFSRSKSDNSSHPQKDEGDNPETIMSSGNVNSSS
S1P3 agonist – human S1P3 receptor agonists, primary screen, cell-based, primary and confirmation, NFAT-BLA reporter; Sphingosine 1-phosphate receptor 3 (Homo sapiens), Q99500; S1P3 NFAT-BLA reporter cells, agonism, FRET ratio; relative to 1 µM S1P, basal subtracted; activation, % at 4.5 µM; hit rate 0.1% among 60,000; AID 373, 2006;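 active means activation above the screen-wide mean plus 3 SD, cut at about 4.5% in these data, passing the limit was not always enough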
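Assay system: stable CHO line with human S1P3, Gα16, NFAT-BLA reporter; Detection: FRET β-lactamase substrate fluorescence, excitation 405 nm, 460/535 nm emission ratio, background-subtracted; Read-out: percent activation versus median 1 µM S1P response, basal-subtracted, per plate; Incubation: cells plated overnight, compound 4 h 37 °C, substrate 2 h RT.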
M1 agonist conf – rat M1 muscarinic receptor agonists, confirmation, CHO-M1 cells, Fluo-4 calcium, duplicate retest | shares compounds with M1 ag | Fluo-4 calcium fluorescence, agonist mode; actives lie on both sides | fluorescence change (max-min) at 10 µM | hit rate 19% among 1,700 | AID 1488, 2009;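 active means fluorescence change differs from the solvent-only DMSO control mean at a set confidence level in both duplicate runs; inconclusive means differs from solvent-only control mean in just one of two runs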;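 further: an EC20 dose of acetylcholine follows compound addition during the same imaging run; raw fluorescence intensity difference in instrument units with no normalization to controls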
M4 agonist ctr – agonist activity at rat M4 receptor, confirmation, counter-screen for M1 allosteric modulator project, cell-based, agonist mode; CHO M4/Gqi5 cells, Fluo-4 calcium fluorescence; actives lie on both sides; fluorescence change (max-min) at 10 µM; shares compounds with M1 ag; AID 1741, 2009; hit rate 9% among 1,700;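 active means fluorescence change differing from the plate's solvent-only control wells at 99.7% confidence in both duplicates, whether higher or lower; inconclusive means differs from solvent controls in only one of two duplicates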
* hit, by the source's call. An excerpt weighted towards active compounds, which were near 11% of everything screened.

Results for CCOc1ccc(C2=[N+]([O-])C(C)(C)N(O)C2(C)C)cc1 ?
M1 ag: 3.6*; D1 mod: -0.2; M1 antag: 2.7*; S1P1 ag pot: -7; S1P3 agonist: 0; M1 agonist conf: -20; M4 agonist ctr: inconclusive

What do the screens show for `Cc1ccc(C)c(N2CCN(Cc3nnnn3C3CCCCC3)CC2)c1`?
M1 ag: 10*; D1 mod: -0.016; M1 antag: 0.0041; S1P1 ag pot: -10; S1P3 agonist: -1; M1 agonist conf: -6.4; M4 agonist ctr: -24

How did COc1cc(Nc2cc(C)nc3ncnn23)cc(OC)c1OC do in these assays?
M1 ag: 4.4*; D1 mod: 0.6; M1 antag: -0.68; S1P1 ag pot: -20; S1P3 agonist: 0; M1 agonist conf: inconclusive; M4 agonist ctr: -36

Results for CCCc1cc(C(=O)N2CCN(c3ccccc3C)CC2)cs1 ?
M1 ag: 0.2; D1 mod: -0.57; M1 antag: -0.11; S1P1 ag pot: 0; S1P3 agonist: 0

What do the screens show for `CCc1nc(SCC(=O)N2CCC(C)CC2)c2c(=O)n(C)c(=O)n(C)c2n1`?
M1 ag: 3.4*; D1 mod: 0.032; M1 antag: -3.5*; S1P1 ag pot: -5; S1P3 agonist: 0; M1 agonist conf: inconclusive; M4 agonist ctr: -24

What do the screens show for `O=C(Nc1ccc(N2CCOCC2)c(Cl)c1)c1ccco1`?
M1 ag: 0.79; D1 mod: -0.92; M1 antag: 0.038; S1P1 ag pot: 7; S1P3 agonist: -2

How did O=c1c2c3c(sc2nc2sc(CN4CCOCC4)cn12)CCCC3 do in these assays?
M1 ag: -3.3*; D1 mod: 0.2; M1 antag: -0.29; S1P1 ag pot: -4; S1P3 agonist: 0; M1 agonist conf: -18; M4 agonist ctr: inconclusive

What do the screens show for `COc1ccc(OC(C)C(=O)N2CCN(c3ccccn3)CC2)cc1` (centres undefined)?
M1 ag: -0.43; D1 mod: -0.14; M1 antag: 0.082; S1P1 ag pot: -2; S1P3 agonist: -1

What do the screens show for `Cc1oc(-c2ccc(Cl)cc2)nc1CN1CCCC(C(=O)N2CCN(C(=O)c3ccco3)CC2)C1` (centres undefined)?
M1 ag: 4*; D1 mod: -3.3*; M1 antag: -1.6; S1P1 ag pot: 22; S1P3 agonist: -2; M1 agonist conf: -7.5; M4 agonist ctr: -44

How did CCN1CCN(c2cc(C)c3cc(NC(=O)c4ccncc4)ccc3n2)CC1 do in these assays?
M1 ag: 0.34; D1 mod: -0.072; M1 antag: -0.56; S1P1 ag pot: -21; S1P3 agonist: 0

Results for COC(=O)COC(=O)CC(CC(N)=O)c1ccccc1 (centres undefined) ?
M1 ag: 0.38; D1 mod: 0.36; M1 antag: 0.079; S1P1 ag pot: -24; S1P3 agonist: 0

How did Cc1ccc2nc(-c3ccccn3)cc(C(=O)N3CCN(c4ncccn4)CC3)c2c1 do in these assays?
M1 ag: 3.6*; D1 mod: 2.5; M1 antag: -2.1; S1P1 ag pot: -16; S1P3 agonist: -1; M1 agonist conf: -1.9; M4 agonist ctr: -22
